# Reference: ChEMBL document CHEMBL4706563, “Triphenylethylene analogues: Design, synthesis and evaluation of antitumor activity and topoisomerase inhibitors” (Eur J Med Chem, 2020)
# Active and inactive are the calls of the source. The rule behind the calls is not given here.
# Columns and labels:
# Assay type in all cases: functional
# HL-60(TB) = assay: Antiproliferative activity against human HL-60(TB) cells assessed as growth inhibition at 10 uM relative to control; conditions: read-out: GI
# K562 = assay: Antiproliferative activity against human K562 cells assessed as growth inhibition at 10 uM relative to control
# Summary of the method: (§1)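 Single-dose screen run by the US National Cancer Institute across its 60-human tumour cell line panel. Each compound was tested at one concentration. Percent growth inhibition was recorded for each cell line.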
# MOLT-4 = assay: Antiproliferative activity against human MOLT-4 cells assessed as growth inhibition at 10 uM relative to control; conditions: read-out: GI; summary of the method: as §1
# RPMI-8226 = assay: Antiproliferative activity against human RPMI-8226 cells assessed as growth inhibition at 10 uM relative to control; conditions: read-out: GI; summary of the method: as §1
# A549 = assay: Antiproliferative activity against human A549 cells assessed as growth inhibition at 10 uM relative to control; conditions: read-out: GI; summary of the method: as §1
# HOP-92 = assay: Antiproliferative activity against human HOP-92 cells assessed as growth inhibition at 10 uM relative to control; summary of the method: as §1
# NCI-H23 = assay: Antiproliferative activity against human NCI-H23 cells assessed as growth inhibition at 10 uM relative to control; conditions: read-out: GI; summary of the method: as §1
# NCI-H522 = assay: Antiproliferative activity against human NCI-H522 cells assessed as growth inhibition at 10 uM relative to control; conditions: read-out: GI; summary of the method: as §1
# COLO 205 = assay: Antiproliferative activity against human COLO 205 cells assessed as growth inhibition at 10 uM relative to control; conditions: read-out: GI; summary of the method: as §1
# HCC 2998 = assay: Antiproliferative activity against human HCC 2998 cells assessed as growth inhibition at 10 uM relative to control; conditions: read-out: GI; summary of the method: as §1
# HCT-116 = assay: Antiproliferative activity against human HCT-116 cells assessed as growth inhibition at 10 uM relative to control; conditions: read-out: GI; summary of the method: as §1
# HCT-15 = assay: Antiproliferative activity against human HCT-15 cells assessed as growth inhibition at 10 uM relative to control; conditions: read-out: GI; summary of the method: as §1
# HT-29 = assay: Antiproliferative activity against human HT29 cells assessed as growth inhibition at 10 uM relative to control; conditions: read-out: GI; summary of the method: as §1
# KM12 = assay: Antiproliferative activity against human KM12 cells assessed as growth inhibition at 10 uM relative to control; conditions: read-out: GI; summary of the method: as §1
# SF-539 = assay: Antiproliferative activity against human SF-539 cells assessed as growth inhibition at 10 uM relative to control; summary of the method: as §1
# SNB-19 = assay: Antiproliferative activity against human SNB-19 cells assessed as growth inhibition at 10 uM relative to control; conditions: read-out: GI
# Summary of the method: (§2)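 NCI 60 human tumour cell line panel screen. Compounds tested at a single dose and growth inhibition (%) determined for each line.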
# SNB-75 = assay: Antiproliferative activity against human SNB-75 cells assessed as growth inhibition at 10 uM relative to control; conditions: read-out: GI; summary of the method: as §2
# U-251 = assay: Antiproliferative activity against human U251 cells assessed as growth inhibition at 10 uM relative to control; conditions: read-out: GI; summary of the method: as §2
# LOX IMVI = assay: Antiproliferative activity against human LOX IMVI cells assessed as growth inhibition at 10 uM relative to control; conditions: read-out: GI; summary of the method: as §1
# M14 = assay: Antiproliferative activity against human M14 cells assessed as growth inhibition at 10 uM relative to control; conditions: read-out: GI; summary of the method: as §1
# MDA-MB-435 = assay: Antiproliferative activity against human MDA-MB-435 cells assessed as growth inhibition at 10 uM relative to control; conditions: read-out: GI; summary of the method: as §1
# SK-MEL-28 = assay: Antiproliferative activity against human SK-MEL-28 cells assessed as growth inhibition at 10 uM relative to control; conditions: read-out: GI; summary of the method: as §2
# SK-MEL-5 = assay: Antiproliferative activity against human SK-MEL-5 cells assessed as growth inhibition at 10 uM relative to control; conditions: read-out: GI; summary of the method: as §2
# UACC-257 = assay: Antiproliferative activity against human UACC-257 cells assessed as growth inhibition at 10 uM relative to control; conditions: read-out: GI; summary of the method: as §2
# UACC-62 = assay: Antiproliferative activity against human UACC-62 cells assessed as growth inhibition at 10 uM relative to control; summary of the method: as §2
# IGROV-1 = assay: Antiproliferative activity against human IGROV-1 cells assessed as growth inhibition at 10 uM relative to control; conditions: read-out: GI; summary of the method: as §1
# OVCAR-3 = assay: Antiproliferative activity against human OVCAR-3 cells assessed as growth inhibition at 10 uM relative to control; conditions: read-out: GI; summary of the method: as §1
# OVCAR-4 = assay: Antiproliferative activity against human OVCAR-4 cells assessed as growth inhibition at 10 uM relative to control; conditions: read-out: GI; summary of the method: as §1
# NCI/ADR-RES = assay: Antiproliferative activity against human NCI/ADR-RES cells assessed as growth inhibition at 10 uM relative to control; conditions: read-out: GI; summary of the method: as §1
# SK-OV-3 = assay: Antiproliferative activity against human SK-OV-3 cells assessed as growth inhibition at 10 uM relative to control; conditions: read-out: GI; summary of the method: as §2
# SN12C = assay: Antiproliferative activity against human SN12C cells assessed as growth inhibition at 10 uM relative to control; conditions: read-out: GI; summary of the method: as §2
# UO-31 = assay: Antiproliferative activity against human UO-31 cells assessed as growth inhibition at 10 uM relative to control; conditions: read-out: GI; summary of the method: as §2
# DU-145 = assay: Antiproliferative activity against human DU-145 cells assessed as growth inhibition at 10 uM relative to control; conditions: read-out: GI; summary of the method: as §1
# MCF7 = assay: Antiproliferative activity against human MCF7 cells assessed as growth inhibition at 10 uM relative to control; conditions: read-out: GI; summary of the method: as §1
# MDA-MB-231 = assay: Antiproliferative activity against human MDA-MB-231 cells assessed as growth inhibition at 10 uM relative to control; conditions: read-out: GI; summary of the method: as §1
# Hs-578T = assay: Antiproliferative activity against human Hs-578T cells assessed as growth inhibition at 10 uM relative to control; conditions: read-out: GI; summary of the method: as §1
# BT-549 = assay: Antiproliferative activity against human BT-549 cells assessed as growth inhibition at 10 uM relative to control; conditions: read-out: GI; summary of the method: as §1
# T47D = assay: Antiproliferative activity against human T47D cells assessed as growth inhibition at 10 uM relative to control; summary of the method: as §2
# MDA-MB-468 = assay: Antiproliferative activity against human MDA-MB-468 cells assessed as growth inhibition at 10 uM relative to control; conditions: read-out: GI; summary of the method: as §1
# OVCAR-8 = assay: Antiproliferative activity against human OVCAR-8 cells assessed as growth inhibition at 10 uM relative to control; conditions: read-out: GI; summary of the method: as §1
# Leukemia cell = assay: Antiproliferative activity against human leukemia cells
# [1] = Antiproliferative activity against human Non-small cell lung cancer cells; conditions: Non-small cell lung cancer cell line
# [2] = Antiproliferative activity against human Melanoma cells; conditions: Melanoma cell line
# [3] = Antiproliferative activity against human ovarian cancer cells; conditions: Ovarian cancer cell line
# [4] = Antiproliferative activity against human renal cancer cells; conditions: Renal cancer cell line, read-out: LC50 (the source's name)
# [5] = Antiproliferative activity against human prostate cancer cells; conditions: Prostate tumor cell line
# [6] = Antiproliferative activity against human breast cancer cells; conditions: Breast cancer cell line
# [7] = read-out: LC50 (the source's name)
smiles,measurement,setting,value
CC/C(=C(\c1ccccc1)c1ccc(OCCN(C)C)cc1)c1ccccc1 [TAMOXIFEN],inhibition of growth at 10 µM,HL-60(TB),60.4%
same,growth inhibition (GI),K562,inactive
same,inhibition of growth at 10 µM,MOLT-4,66.7%
same,inhibition of growth at 10 µM,RPMI-8226,-28.3%
same,inhibition of growth at 10 µM,A549,50.2%
same,growth inhibition (GI),HOP-92,inactive
same,inhibition of growth at 10 µM,NCI-H23,39.7%
same,inhibition of growth at 10 µM,NCI-H522,53.4%
same,inhibition of growth at 10 µM,COLO 205,-89%
same,inhibition of growth at 10 µM,HCC 2998,83.7%
same,inhibition of growth at 10 µM,HCT-116,73.8%
same,inhibition of growth at 10 µM,HCT-15,92.4%
same,inhibition of growth at 10 µM,HT-29,-11.2%
same,inhibition of growth at 10 µM,KM12,75%
same,growth inhibition (GI),SF-539,inactive
same,inhibition of growth at 10 µM,SNB-19,47.4%
same,inhibition of growth at 10 µM,SNB-75,60.1%
same,inhibition of growth at 10 µM,U-251,95.2%
same,inhibition of growth at 10 µM,LOX IMVI,-43.9%
same,inhibition of growth at 10 µM,M14,-75%
same,inhibition of growth at 10 µM,MDA-MB-435,62.2%
same,inhibition of growth at 10 µM,SK-MEL-28,88.7%
same,inhibition of growth at 10 µM,SK-MEL-5,-95.2%
same,inhibition of growth at 10 µM,UACC-257,-64.3%
same,growth inhibition (GI),UACC-62,inactive
same,inhibition of growth at 10 µM,IGROV-1,58.8%
same,inhibition of growth at 10 µM,OVCAR-3,47.1%
same,inhibition of growth at 10 µM,OVCAR-4,53.7%
same,inhibition of growth at 10 µM,NCI/ADR-RES,56.8%
same,inhibition of growth at 10 µM,SK-OV-3,33.2%
same,inhibition of growth at 10 µM,SN12C,52.3%
same,inhibition of growth at 10 µM,UO-31,59.7%
same,inhibition of growth at 10 µM,DU-145,34.6%
same,inhibition of growth at 10 µM,MCF7,-10.3%
same,inhibition of growth at 10 µM,MDA-MB-231,54.8%
same,inhibition of growth at 10 µM,Hs-578T,39.5%
same,inhibition of growth at 10 µM,BT-549,30.2%
same,growth inhibition (GI),T47D,inactive
same,inhibition of growth at 10 µM,MDA-MB-468,-13.3%
same,inhibition of growth at 10 µM,OVCAR-8,39.5%
same,GI50,Leukemia cell,2.08 µM
same,TGI,Leukemia cell,6.42 µM
same,GI50,[1],4.01 µM
same,TGI,[1],9.2 µM
same,CC50,[1]; [7],2.6 µM
same,GI50,[2],2.03 µM
same,TGI,[2],5.49 µM
same,GI50,[3],4.7 µM
same,TGI,[3],11.9 µM
same,CC50,[3]; [7],2.78 µM
same,CC50,[4],2.59 µM
same,GI50,[5],4.4 µM
same,TGI,[5],11.1 µM
same,CC50,[5]; [7],233 µM
same,GI50,[6],3.05 µM
same,TGI,[6],10.4 µM
same,CC50,[6]; [7],2.83 µM
